Reference: ChEMBL document CHEMBL2034888, “Synthesis, anticonvulsant activity, and neuropathic pain-attenuating activity of N-benzyl 2-amino-2-(hetero)aromatic acetamides” (Bioorg Med Chem, 2012)

How the values were obtained:
[1] = Neurotoxicity in ip dosed albino CF-1 mouse by rotorod test; assay type: toxicity, organism-based; conditions: in vivo
Mus musculus [2] = assay: Anticonvulsant activity in ip dosed albino CF-1 mouse assessed as protection against maximal electroshock-induced seizure; assay type: functional; conditions: albino CF-1, ip
Mus musculus [3] = assay: Toxicity in ip dosed NMRI mouse assessed as tremors at 90 mg/kg, ip after 30 mins; assay type: organism-based; design: dose 90 mg/kg, route intraperitoneal; conditions: in vivo, 0.5 h
How it was run: (§1)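 Adult male NMRI mice were dosed ip. Whole-animal pharmacological observation was made at the stated mg/kg dose, recording tremors, convulsions, writhing, impaired gait or mortality. Timing was 30 min post-dose.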

Mus musculus [4] = assay: Anticonvulsant activity in ip dosed NMRI mouse assessed as protection against maximal electroshock-induced seizure after 30 mins postdose; assay type: functional; conditions: 0.5 h; for minimal effective dose: read-out: MED
How it was run: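 Adult male NMRI mice given compound intraperitoneally; maximal electroshock seizure test run 30 min after dosing. Where a dose–response was run, ED50 in mg/kg was derived. Otherwise a minimal active dose was reported, or the percentage of mice protected at a single dose.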

Mus musculus [5] = assay: Antinociceptive activity in NMRI mouse neuropathic pain model assessed as protection against formalin-induced nociceptive behaviour at 90 mg/kg, ip after 30 mins; assay type: functional; conditions: route intraperitoneal
How it was run: (§2)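 Formalin test in adult male NMRI mice used as a prescreen for pain attenuation, 30 min after ip administration. ED50 in mg/kg was derived where possible. Otherwise the percent protected after a single stated dose was reported.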

Mus musculus [6] = assay: Anticonvulsant activity in ip dosed NMRI mouse assessed as protection against 6 Hz psychomotor seizure after 30 mins; assay type: functional; conditions: 0.5 h
How it was run: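 Adult male NMRI mice dosed ip. Psychomotor seizures were induced by 6 Hz stimulation at 44 mA, 30 min after administration. ED50 in mg/kg was derived where determinable, otherwise a minimal active dose was reported.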

Mus musculus [7] = assay: Toxicity in ip dosed NMRI mouse assessed as convulsions at 160 mg/kg, ip after 30 mins; assay type: organism-based; design: dose 160 mg/kg, route intraperitoneal; conditions: in vivo, 0.5 h; how it was run: as §1
Mus musculus [8] = assay: Antinociceptive activity in ip dosed NMRI mouse neuropathic pain model assessed as protection against formalin-induced nociceptive behaviour after 30 mins; assay type: functional; conditions: 0.5 h; how it was run: as §2
Mus musculus [9] = assay: Protective index, ratio of TD50 for NMRI mouse to ED50 for antinociceptive activity in ip dosed NMRI mouse neuropathic pain model; assay type: functional
[10] = Neurotoxicity in ip dosed NMRI mouse after 30 mins by rotorod test; assay type: toxicity, organism-based; conditions: in vivo
How it was run: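 Neurological impairment was scored by rotorod in adult male NMRI mice 30 min after ip dosing. TD50 in mg/kg was derived where possible, otherwise the maximal tolerated dose was given.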

Mus musculus [11] = assay: Protective index, ratio of TD50 for NMRI mouse to ED50 for anticonvulsant activity in ip dosed NMRI mouse by maximal electroshock seizure test; assay type: functional
Mus musculus [12] = assay: Toxicity in ip dosed NMRI mouse assessed as mortality at 140 mg/kg, ip after 30 mins; assay type: organism-based; design: dose 140 mg/kg, route intraperitoneal; conditions: in vivo, 0.5 h
How it was run: (§3)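 Adult male NMRI mice dosed intraperitoneally. Whole-animal pharmacological observation at the listed mg/kg dose, with convulsions and mortality recorded as signs. This was done alongside MES, 6 Hz (44 mA) psychomotor seizure, formalin and rotorod testing, which were read 30 min after ip dosing.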

Mus musculus [13] = assay: Antinociceptive activity in NMRI mouse neuropathic pain model assessed as protection against formalin-induced nociceptive behaviour at 24 mg/kg, ip after 30 mins; assay type: functional; conditions: route intraperitoneal; how it was run: as §2
Mus musculus [14] = assay: Toxicity in ip dosed NMRI mouse assessed as convulsions at 77 mg/kg, ip after 30 mins; assay type: organism-based; design: dose 77 mg/kg, route intraperitoneal; conditions: in vivo, 0.5 h; how it was run: as §1
[15] = Ratio of drug level in brain to plasma in mouse; assay type: ADME, organism-based; conditions: brain and plasma, read-out: BPR
Mus musculus [16] = assay: Toxicity in ip dosed NMRI mouse assessed as mortality at 105 mg/kg, ip after 30 mins; assay type: organism-based; design: dose 105 mg/kg, route intraperitoneal; conditions: in vivo, 0.5 h; how it was run: as §3
Mus musculus [17] = assay: Toxicity in ip dosed NMRI mouse assessed as convulsions at 105 mg/kg, ip after 30 mins; assay type: organism-based; design: dose 105 mg/kg, route intraperitoneal; conditions: in vivo, 0.5 h; how it was run: as §3
Mus musculus [18] = assay: Antinociceptive activity in NMRI mouse neuropathic pain model assessed as protection against formalin-induced nociceptive behaviour at 110 mg/kg, ip after 30 mins; assay type: functional; conditions: route intraperitoneal; how it was run: as §2
Mus musculus [19] = assay: Toxicity in ip dosed NMRI mouse assessed as tremors at 59 mg/kg, ip after 30 mins; assay type: organism-based; design: dose 59 mg/kg, route intraperitoneal; conditions: in vivo, 0.5 h; how it was run: as §1
Mus musculus [20] = assay: Toxicity in ip dosed NMRI mouse assessed as mortality at 110 mg/kg, ip after 30 mins; assay type: organism-based; design: dose 110 mg/kg, route intraperitoneal; conditions: in vivo, 0.5 h; how it was run: as §3
Mus musculus [21] = assay: Toxicity in ip dosed NMRI mouse assessed as writhings at 59 mg/kg, ip after 30 mins; assay type: organism-based; design: dose 59 mg/kg, route intraperitoneal; conditions: in vivo, 0.5 h; how it was run: as §1
Mus musculus [22] = assay: Toxicity in ip dosed NMRI mouse assessed as convulsions at 110 mg/kg, ip after 30 mins; assay type: organism-based; design: dose 110 mg/kg, route intraperitoneal; conditions: in vivo, 0.5 h; how it was run: as §3

SMILES | ED50 (Mus musculus [4]) | ED50 (Mus musculus [6]) | ED50 (Mus musculus [8]) | Ratio TD50/ED50 (Mus musculus [11]) | further results
CC(=O)NC(C(=O)NCc1ccccc1)c1cc2ccccc2o1 (racemic) |  |  |  |  | TD50 [1]: 100 mg/kg; ED50 (Mus musculus [2]): 100 mg/kg
CC(=O)NC(C(=O)NCc1ccccc1)c1ccc2ccccc2c1 (racemic) |  |  |  |  | TD50 [1]: > 300 mg/kg; ED50 (Mus musculus [2]): > 300 mg/kg
NC(C(=O)NCc1ccccc1)c1cc2ccccc2o1 (racemic) | 90 mg/kg | > 120 mg/kg |  |  | Activity (Mus musculus [3]): Toxic; Activity (Mus musculus [5]): 31%
NC(C(=O)NCc1ccccc1)c1cccs1 (racemic) |  | > 91 mg/kg | 48 mg/kg | <0.8 | Activity (Mus musculus [7]): Toxic; minimal effective dose (Mus musculus [4]): 68 mg/kg; Ratio TD50/ED50 (Mus musculus [9]): <1.1; MTD at 0.5 h [10]: 51 mg/kg
NC(C(=O)NCc1ccccc1)c1nccs1 (racemic) | 67 mg/kg | > 140 mg/kg | 45 mg/kg | <2.1 | Ratio TD50/ED50 (Mus musculus [9]): <3.1; MTD at 0.5 h [10]: 140 mg/kg
NC(C(=O)NCc1ccccc1)c1cc2ccccc2s1 (racemic) | 120 mg/kg | > 170 mg/kg | 66 mg/kg |  | 
NC(C(=O)NCc1ccccc1)c1ccccc1 (racemic) | > 30 mg/kg | > 43 mg/kg |  | >1.7 | Activity (Mus musculus [12]): Toxic; Ratio TD50/ED50 (Mus musculus [9]): >1.2; TD50 at 0.5 h [10]: 51 mg/kg; Activity (Mus musculus [13]): 37%; Activity (Mus musculus [14]): Toxic
NC(C(=O)NCc1ccccc1)c1ccccn1 (racemic) |  | > 100 mg/kg | 33 mg/kg |  | minimal effective dose (Mus musculus [4]): 100 mg/kg; Kp [15]: 2.7; MTD at 0.5 h [10]: 180 mg/kg
NC(C(=O)NCc1ccccc1)c1cccnc1 (racemic) |  | > 210 mg/kg | 74 mg/kg |  | minimal effective dose (Mus musculus [4]): 120 mg/kg
NC(C(=O)NCc1ccccc1)c1ccncc1 (racemic) |  | > 120 mg/kg | 67 mg/kg |  | minimal effective dose (Mus musculus [4]): 210 mg/kg
NC(C(=O)NCc1ccccc1)c1cnccn1 (racemic) | 85 mg/kg |  | > 160 mg/kg | >1.9 | minimal effective dose (Mus musculus [6]; read-out: MED): 28 mg/kg; Ratio TD50/ED50 (Mus musculus [9]): >1; TD50 at 0.5 h [10]: > 160 mg/kg
NC(C(=O)NCc1ccccc1)c1cccc2ccccc12 (racemic) | > 69 mg/kg | > 59 mg/kg | > 33 mg/kg |  | Activity (Mus musculus [16]): Toxic; Activity (Mus musculus [17]): Toxic
NC(C(=O)NCc1ccccc1)c1nccc2ccccc12 (racemic) | > 52 mg/kg | > 93 mg/kg | 29 mg/kg |  | 
NC(C(=O)NCc1ccccc1)c1ccc2ccccc2c1 (racemic) | 45 mg/kg | > 110 mg/kg | < 110 mg/kg | <2.4 | Activity (Mus musculus [18]): 100%; Activity (Mus musculus [19]): Toxic; Activity (Mus musculus [20]): Toxic; TD50 at 0.5 h [10]: 110 mg/kg; Activity (Mus musculus [21]): Toxic; Activity (Mus musculus [22]): Toxic
